For series [1], the system named is Enterococcus faecalis. Kind of series: Antibacterial activity against […] Enterococcus faecalis BM4316 using BHI broth by macrodilution method. In kind it is functional. Summed up: (§1)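 Macrodilution per CLSI in BHI broth at 37°C, with 50 μg/ml free Ca2+ for daptomycin; MIC read as lowest concentration with no growth after 1 day.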

Series [2] relates to Enterococcus faecalis. Kind of series: Antibacterial activity against vancomycin-susceptible Enterococcus faecalis JH2-2 using BHI broth by macrodilution method. Format: functional. In outline: as §1
The test system of series [3] is Enterococcus faecalis. Nature of the series: Antibacterial activity against […] Enterococcus faecalis BM4275 using BHI broth by macrodilution method. In kind it is functional. In outline:
as §1

In series [4] the test system is Enterococcus faecalis. Nature of the series: Antibacterial activity against […] Enterococcus faecalis BM4275 assessed as decrease in bacterial count at 4 times MIC after 180 mins using BHI broth. Format: functional, organism-based. Summed up: (§2)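 Exponential-phase suspension (10^5 CFU/ml) in BHI, 37°C, exposed to 4× MIC for 180 min alongside antibiotic-free control; daptomycin medium carried 50 μg/ml free Ca2+. Survivors counted on BHI agar; value is mean difference in log10 CFU/ml with versus without antibiotic, 4 independent experiments, mean ± SD.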

Series [5] has as its system Enterococcus faecalis. Nature of the series: Drug uptake in vancomycin[…]-type Enterococcus faecalis BM4316 assessed as red-fluorescent bacteria at 1 times MIC after 1 hr by confocal microscopy.
Series [6] relates to Enterococcus faecalis. Nature of the series: Antibacterial activity against […] Enterococcus faecalis BM4316 assessed as dismorphic bacterial chains at 1 times MIC after 1 hr by confocal microscopy.
The subject of series [7] is Enterococcus faecalis. Nature of the series: Antibacterial activity against vancomycin-susceptible Enterococcus faecalis JH2-2 assessed as membrane potential/size ratio at 0.25 to 1 times MIC after 1 hr by flow cytometry.
Series [8] has as its system Enterococcus faecalis. Nature of the series: Drug uptake in vancomycin[…]-type Enterococcus faecalis BM4275 assessed as red-fluorescent bacteria at 1 times MIC after 1 hr by confocal microscopy.
In series [9] the test system is Enterococcus faecalis. Kind of series: Antibacterial activity against […] Enterococcus faecalis BM4316 assessed as membrane potential/size ratio at 0.25 to 1 times MIC after 1 hr […]. Format: functional, organism-based.
The subject of series [10] is Enterococcus faecalis. Kind of series: Drug uptake in vancomycin-susceptible Enterococcus faecalis JH2-2 assessed as red-fluorescent bacteria at 1 times MIC after 1 hr by confocal microscopy.
In series [11] the test system is Enterococcus faecalis. Nature of the series: Antibacterial activity against vancomycin-susceptible Enterococcus faecalis JH2-2 assessed as decrease in bacterial count at 4 times MIC after 180 mins using BHI broth. Format: functional, organism-based. In outline:
as §2

Series [12] relates to Enterococcus faecalis. Kind of series: Antibacterial activity against vancomycin-susceptible Enterococcus faecalis JH2-2 assessed as increase in cell size at 0.25 times MIC after 30 to 90 mins by flow cytometric analysis relative to control. Format: functional, organism-based. In outline:
(§3)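 10^5 CFU/ml exponential cells in BHI, 37°C, exposed to 0.25× or 1× MIC (daptomycin with 50 μg/ml free Ca2+) for 30, 60, 90 min, then diluted to ca. 10^4 CFU/ml in PBS. Flow cytometry forward scatter, log amplifiers, 5,000 events; % increase in size versus untreated control, triplicate, mean ± SD; Kruskal-Wallis then Mann-Whitney.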

Series [13] concerns Enterococcus faecalis. Nature of the series: Antibacterial activity against […] Enterococcus faecalis BM4275 assessed as dismorphic bacterial chains at 1 times MIC after 1 hr by confocal microscopy.
Series [14] deals with Enterococcus faecalis. Nature of the series: Antibacterial activity against […] Enterococcus faecalis BM4316 assessed as increase in cell size at 0.25 times MIC after 30 to 90 mins by flow cytometric analysis relative to control. In kind it is functional, organism-based. Summed up: as §3
Series [15] concerns Enterococcus faecalis. Nature of the series: Antibacterial activity against […] Enterococcus faecalis BM4275 assessed as membrane potential/size ratio at 0.25 to 1 times MIC after 1 hr […]. Format: functional, organism-based.
The test system of series [16] is Enterococcus faecalis. Kind of series: Antibacterial activity against vancomycin-susceptible Enterococcus faecalis JH2-2 assessed as dismorphic bacterial chains at 1 times MIC after 1 hr using BacLight Live/Dead kit by confocal microscopy.
In series [17] the test system is Enterococcus faecalis. Kind of series: Antibacterial activity against […] Enterococcus faecalis BM4316 assessed as decrease in bacterial count at 4 times MIC after 180 mins using BHI broth. In kind it is functional, organism-based. Summed up:
as §2

Series [18] relates to Enterococcus faecalis. Nature of the series: Antibacterial activity against […] Enterococcus faecalis BM4275 assessed as increase in cell size at 0.25 times MIC after 30 to 90 mins by flow cytometric analysis relative to control. In kind it is functional, organism-based. Summed up: as §3
For orientation: In flow cytometry, cells or beads pass a laser one at a time.

The test system of series [19] is Enterococcus faecalis. Kind of series: Antibacterial activity against […] Enterococcus faecalis BM4316 assessed as increase in cell size at 1 times MIC after 30 to 90 mins by flow cytometric analysis relative to control. Format: functional, organism-based. Summed up:
as §3

Series [20] concerns Enterococcus faecalis. Kind of series: Antibacterial activity against […] Enterococcus faecalis BM4275 assessed as increase in cell size at 1 times MIC after 30 to 90 mins by flow cytometric analysis relative to control. Format: functional, organism-based. In outline: as §3
The subject of series [21] is Enterococcus faecalis. Kind of series: Antibacterial activity against vancomycin-susceptible Enterococcus faecalis JH2-2 assessed as increase in cell size at 1 times MIC after 30 to 90 mins by flow cytometric analysis relative to control. Format: functional, organism-based. Summed up:
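Exponentially growing cells at 10^5 CFU/ml in BHI broth at 37°C were exposed to 0.25× or 1× MIC and sampled at 30, 60 and 90 min. Untreated controls were run alongside. Cells were diluted to ca. 10^4 CFU/ml in PBS and gated on log forward scatter for 5,000 events. Runs were in triplicate, reported as mean % size increase versus control.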

Series [22] has as its system Enterococcus faecalis. Kind of series: Antibacterial activity against […] Enterococcus faecalis BM4316 assessed as change in CFU count at 1 times MIC after 30 to 90 mins. Format: functional, organism-based. Summed up:
(§4)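 Exponentially growing cells, 10^5 CFU/ml in BHI at 37°C, exposed to 1× MIC antibiotic (daptomycin medium with 50 μg/ml free Ca2+) for 30, 60 and 90 min; viable counts by enumeration on BHI agar.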

The test system of series [23] is Enterococcus faecalis. Nature of the series: Antibacterial activity against vancomycin-susceptible Enterococcus faecalis JH2-2 assessed as change in CFU count at 1 times MIC after 30 to 90 mins. In kind it is functional, organism-based. Summed up: as §4
Another series concerns Staphylococcus aureus. Kind of series: Antibacterial activity against Staphylococcus aureus ATCC 29213 assessed as cells with altered cell wall morphology at 8 times MIC after 60 mins. Format: functional.
The test system of series [24] is Enterococcus faecalis. Nature of the series: Antibacterial activity against […] Enterococcus faecalis BM4275 assessed as change in CFU count at 1 times MIC after 30 to 90 mins. Format: functional, organism-based. Summed up: as §4

The source made the active and inactive calls. The calls are words filed in the database; no cut-off is given here.

`CN[C@H](CC(C)C)C(=O)N[C@H]1C(=O)N[C@@H](CC(N)=O)C(=O)N[C@H]2C(=O)N[C@H]3C(=O)N[C@H](C(=O)N[C@H](C(=O)O)c4cc(O)cc(O)c4-c4cc3ccc4O)[C@H](O)c3ccc(c(Cl)c3)Oc3cc2cc(c3O[C@@H]2O[C@H](CO)[C@@H](O)[C@H](O)[C@H]2O[C@H]2C[C@](C)(NCCCCNc3cc(C(F)(F)F)nc4cc(Cl)ccc34)[C@H](O)[C@H](C)O2)Oc2ccc(cc2Cl)[C@H]1O` [listing 1 of 2 here]: the Activity with Enterococcus faecalis [1] was found to be 4 µg/mL; with Enterococcus faecalis [2], 0.5 µg/mL; in the series with Enterococcus faecalis [3], 2 µg/mL.

For `CCCCCCCCCCNCCN[C@@]1(C)C[C@H](O[C@H]2[C@H](Oc3c4cc5cc3Oc3ccc(cc3Cl)[C@@H](O)[C@@H](NC(=O)[C@@H](CC(C)C)NC)C(=O)N[C@@H](CC(N)=O)C(=O)N[C@H]5C(=O)N[C@H]3C(=O)N[C@H](C(=O)N[C@H](C(=O)O)c5cc(O)c(CNCP(=O)(O)O)c(O)c5-c5cc3ccc5O)[C@H](O)c3ccc(c(Cl)c3)O4)O[C@H](CO)[C@@H](O)[C@@H]2O)O[C@@H](C)[C@H]1O` [TELAVANCIN], the outcome with Enterococcus faecalis [4], with Enterococcus faecalis [11], in the series with Enterococcus faecalis [12], in the series with Enterococcus faecalis [14], in the series with Enterococcus faecalis [17] and with Enterococcus faecalis [18] was Active. The Drug uptake result with Enterococcus faecalis [5], in the series on Enterococcus faecalis [8] and with Enterococcus faecalis [10] was “Active” each time. In addition, the outcome with Enterococcus faecalis [6], with Enterococcus faecalis [7], in the series on Enterococcus faecalis [9], in the series with Enterococcus faecalis [13], with Enterococcus faecalis [15] and with Enterococcus faecalis [16] was inactive. In addition, the Activity with Enterococcus faecalis [1] turned out to be 4 µg/mL; in the series with Enterococcus faecalis [2], 1 µg/mL; in the series on Enterococcus faecalis [3], 1 µg/mL.

As to `CN[C@H](CC(C)C)C(=O)N[C@H]1C(=O)N[C@@H](CC(N)=O)C(=O)N[C@H]2C(=O)N[C@H]3C(=O)N[C@H](C(=O)N[C@@H](C(=O)O)c4cc(O)cc(O)c4-c4cc3ccc4O)[C@H](O)c3ccc(c(Cl)c3)Oc3cc2cc(c3O[C@@H]2O[C@H](CO)[C@@H](O)[C@H](O)[C@H]2O[C@H]2C[C@](C)(NCCCCNc3cc(C(F)(F)F)nc4cc(Cl)ccc34)[C@H](O)[C@H](C)O2)Oc2ccc(cc2Cl)[C@H]1O`, the outcome with Enterococcus faecalis [4], in the series with Enterococcus faecalis [11], in the series with Enterococcus faecalis [12], with Enterococcus faecalis [14] and in the series on Enterococcus faecalis [17] was Active. In addition, the result in the series on Enterococcus faecalis [6], with Enterococcus faecalis [7], in the series with Enterococcus faecalis [9], in the series on Enterococcus faecalis [13], in the series with Enterococcus faecalis [15] and with Enterococcus faecalis [16] was inactive.

On to `CN[C@H](CC(C)C)C(=O)N[C@H]1C(=O)N[C@@H](CC(N)=O)C(=O)N[C@H]2C(=O)N[C@H]3C(=O)N[C@H](C(=O)N[C@H](C(=O)O)c4cc(O)cc(O)c4-c4cc3ccc4O)[C@H](O)c3ccc(c(Cl)c3)Oc3cc2cc(c3O[C@@H]2O[C@H](CO)[C@@H](O)[C@H](O)[C@H]2O[C@H]2C[C@](C)(NCCCCNc3cc(C(F)(F)F)nc4cc(Cl)ccc34)[C@H](O)[C@H](C)O2)Oc2ccc(cc2Cl)[C@H]1O` [listing 2 of 2 here], for which the Drug uptake entry in the series on Enterococcus faecalis [5], in the series with Enterococcus faecalis [8] and in the series with Enterococcus faecalis [10] was “Active” throughout.

Take `CCCCCCCCCC(=O)N[C@@H](Cc1c[nH]c2ccccc12)C(=O)N[C@H](CC(N)=O)C(=O)N[C@@H](CC(=O)O)C(=O)N[C@@H]1C(=O)NCC(=O)N[C@@H](CCCN)C(=O)N[C@@H](CC(=O)O)C(=O)N[C@H](C)C(=O)N[C@@H](CC(=O)O)C(=O)NCC(=O)N[C@H](CO)C(=O)N[C@@H]([C@H](C)CC(=O)O)C(=O)N[C@@H](CC(=O)c2ccccc2N)C(=O)O[C@@H]1C`: the result in the series on Enterococcus faecalis [19], in the series with Enterococcus faecalis [4], in the series on Enterococcus faecalis [20], in the series with Enterococcus faecalis [6], in the series with Enterococcus faecalis [21] and in the series on Enterococcus faecalis [22] was Active. Further, the result in the series on Enterococcus faecalis [11], with Enterococcus faecalis [23], with Enterococcus faecalis [12], in the series with Enterococcus faecalis [13], in the series on Enterococcus faecalis [14] and with Enterococcus faecalis [16] was Active. Besides, the outcome in the series with Enterococcus faecalis [17], with Enterococcus faecalis [24] and in the series with Enterococcus faecalis [18] was Active. The Drug uptake entry in the series on Enterococcus faecalis [5], in the series on Enterococcus faecalis [8] and in the series on Enterococcus faecalis [10] was “Active” each time. The result in the series on Enterococcus faecalis [7], with Enterococcus faecalis [9] and in the series with Enterococcus faecalis [15] was inactive. The Activity in the series with Enterococcus faecalis [1] was 2 µg/mL; with Staphylococcus aureus, above 90%; in the series on Enterococcus faecalis [2], 2 µg/mL; in the series on Enterococcus faecalis [3], 2 µg/mL.

For the molecule `CN[C@H](CC(C)C)C(=O)N[C@H]1C(=O)N[C@@H](CC(N)=O)C(=O)N[C@H]2C(=O)N[C@H]3C(=O)N[C@H](C(=O)N[C@H](C(=O)O)c4cc(O)cc(O)c4-c4cc3ccc4O)[C@H](O)c3ccc(c(Cl)c3)Oc3cc2cc(c3O[C@@H]2O[C@H](CO)[C@@H](O)[C@H](O)[C@H]2O[C@H]2C[C@](C)(N)[C@H](O)[C@H](C)O2)Oc2ccc(cc2Cl)[C@H]1O` [VANCOMYCIN], the outcome in the series on Enterococcus faecalis [4], in the series on Enterococcus faecalis [21], with Enterococcus faecalis [11], in the series with Enterococcus faecalis [12] and in the series with Enterococcus faecalis [17] was Active. Further, the Drug uptake result with Enterococcus faecalis [5], in the series with Enterococcus faecalis [8] and in the series on Enterococcus faecalis [10] was “Active” in each case. Also, the result in the series on Enterococcus faecalis [6], in the series with Enterococcus faecalis [7], in the series with Enterococcus faecalis [9], in the series on Enterococcus faecalis [13], with Enterococcus faecalis [15] and in the series with Enterococcus faecalis [16] was inactive. Besides, the Activity was found to be 512 µg/mL with Enterococcus faecalis [1], 4 µg/mL with Enterococcus faecalis [2] and 256 µg/mL in the series with Enterococcus faecalis [3].

Source of the values: ChEMBL document CHEMBL1687826, “Flow cytometry as a tool to determine the effects of cell wall-active antibiotics on vancomycin-susceptible and -resistant Enterococcus faecalis strains” (Antimicrob Agents Chemother, 2011).
